Measured values as given in BindingDB's records for doi:10.1016/j.ejmech.2008.02.028 (Institute of Chemical Technology, 2008).

Molecular target: Glutathione hydrolase 1 proenzyme (Homo sapiens, UniProt P19440)
Assay: Inhibition of gamma-glutamyltranspeptidase by colorimetric assay
Procedure, shortened: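 Colorimetric read-out at 405 nm by a standard procedure. IC50 is the […] giving 50% inhibition of enzyme activity. Values are the average of three independent experiments (n = 3).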

Glutathione hydrolase 1 proenzyme, sequence (P19440 1-380 limits assumed): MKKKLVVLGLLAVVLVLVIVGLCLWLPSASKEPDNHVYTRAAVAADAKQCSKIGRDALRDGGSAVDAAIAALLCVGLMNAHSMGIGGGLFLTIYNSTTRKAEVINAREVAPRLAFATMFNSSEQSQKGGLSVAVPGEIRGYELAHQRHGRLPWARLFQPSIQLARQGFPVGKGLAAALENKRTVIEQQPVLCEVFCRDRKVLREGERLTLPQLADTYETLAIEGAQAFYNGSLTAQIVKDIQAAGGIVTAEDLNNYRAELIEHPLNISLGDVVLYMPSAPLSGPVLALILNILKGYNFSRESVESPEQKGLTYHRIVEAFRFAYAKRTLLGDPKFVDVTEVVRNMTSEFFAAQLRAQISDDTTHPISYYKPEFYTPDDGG
Glutathione hydrolase 1 proenzyme, sequence (P19440 381-569 limits assumed): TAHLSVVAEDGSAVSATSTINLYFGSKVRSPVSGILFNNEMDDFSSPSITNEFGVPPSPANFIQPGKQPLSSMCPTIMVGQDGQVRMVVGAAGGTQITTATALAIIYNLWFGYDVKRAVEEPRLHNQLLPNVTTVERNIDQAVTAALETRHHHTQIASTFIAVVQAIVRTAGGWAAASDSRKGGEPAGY

IC50 [µM] | Compound
> 30 | CNC(=O)C1=C(C)C2Sc3ccccc3N=C2C(C(=O)NC)C1c1ccc2c(c1)OCO2 (configuration not stated) [2-(1,3-Benzodioxol-5-yl)-N,N',4-trimethyl-2,10-dihydro-1H-phenothiazine-1,3-dicarboxamide]
> 30 | CNC(=O)C1=C(C)C2Sc3ccccc3N=C2C(C(=O)NC)C1c1ccccc1OC (configuration not stated) [2-(2-Methoxyphenyl)-N,N',4-trimethyl-2,10-dihydro-1H-phenothiazine-1,3-dicarboxamide]
